Drawing on ChEMBL document CHEMBL4265975, “Synthesis, biological evaluation and molecular modeling of a novel series of fused 1,2,3-triazoles as potential anti-coronavirus agents” (Bioorg Med Chem Lett, 2018), this text covers EC50, MCC and selectivity ratio for 8 compounds.

For data set [1], the system named is Human coronavirus 229E. The data set can be described thus: Antiviral activity against Human coronavirus 229E infected in HEL cells assessed as reduction in virus-induced pathogenicity after 3 days by microscopic method. Type of data set: functional, organism-based. The settings on record: 72 h.
A short description of data set [2]: Cytotoxicity against HEL cells assessed as alteration in cell morphology after 3 days by microscopic method. Type of data set: cell-based. The settings on record: human. Put shortly:
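HEL cells were seeded at 5 x 10^3 cells/well and exposed to graded compound concentrations, up to 100 μM, in parallel with the antiviral assay. Cell morphology was examined by light microscopy. MCC is the minimum concentration causing a microscopically detectable alteration of normal cell morphology.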

Data set [3] relates to Human alphaherpesvirus 1. In words: Antiviral activity against Herpes simplex virus 1 KOS infected in human HEL cells assessed as inhibition of virus-induced cytopathic effect after 3 days by microscopic method. Type of data set: functional, organism-based. The settings on record: Human alphaherpesvirus 1, KOS, 72 h.
The subject of data set [4] is Human alphaherpesvirus 2. In words: Antiviral activity against Human herpesvirus 2 strain G infected in human HEL cells assessed as inhibition of virus-induced cytopathic effect after 3 days by microscopic method. Type of data set: functional, organism-based. The settings on record: Human alphaherpesvirus 2, strain G, 72 h. In general terms: Cytopathic effects are the visible damage that an infection or toxin causes in cultured cells.

The subject of data set [5] is Human alphaherpesvirus 1. The data set can be described thus: Antiviral activity against acyclovir-resistant TK-defecient Herpes simplex virus 1 KOS infected in human HEL cells assessed as inhibition of virus-induced cytopathic effect after 3 days by microscopic method. Type of data set: functional, organism-based. The settings on record: Human alphaherpesvirus 1, KOS, 72 h.

Data set [6] relates to Vaccinia virus. In words: Antiviral activity against Vaccinia virus infected in human HEL cells assessed as inhibition of virus-induced cytopathic effect after 3 days by microscopic method. Type of data set: functional, organism-based. As to conditions: Orthopoxvirus vaccinia, 72 h.
Data set [7] concerns Human adenovirus 2. In words: Antiviral activity against Human adenovirus 2 infected in human HEL cells assessed as inhibition of virus-induced cytopathic effect after 3 days by microscopic method. Type of data set: functional, organism-based. As to conditions: Human mastadenovirus C, 72 h. Put shortly:
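HEL cells were infected with adenovirus 2 for 2 h. Residual virus was then removed and the cells were incubated with medium containing graded compound concentrations for 3 days at 37°C. Virus-induced cytopathogenicity was scored microscopically.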

Data set [8] in a line: Selectivity index, ratio of MCC for HEL cells to EC50 for Human coronavirus 229E infected in HEL cells. Type of data set: toxicity, cell-based. The settings on record: read-out: Selectivity Index. Put shortly: (§1)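 SI is MCC divided by EC50. […] MCC was measured in parallel on HEL cells seeded at 5 x 10^3 cells/well, as the lowest concentration causing microscopically visible alteration of cell morphology. The top concentration tested was 100 µM.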

Data set [9] can be described thus: Selectivity index, ratio of MCC for HEL cells to EC50 for Herpes simplex virus 1 KOS infected in HEL cells. Type of data set: toxicity, cell-based. As to conditions: human, read-out: Selectivity Index. Put shortly: as §1
Data set [10] in a line: Selectivity index, ratio of MCC for HEL cells to EC50 for Herpes simplex virus 2 strain G infected in HEL cells. Type of data set: toxicity, cell-based. The settings on record: human, read-out: Selectivity Index. Put shortly:
as §1

Data set [11] can be described thus: Selectivity index, ratio of MCC for HEL cells to EC50 for acyclovir-resistant TK-defecient Herpes simplex virus 1 KOS infected in HEL cells. Type of data set: toxicity, cell-based. As to conditions: human, read-out: Selectivity Index. Put shortly: as §1
Data set [12] can be described thus: Selectivity index, ratio of MCC for HEL cells to EC50 for Vaccinia virus infected in HEL cells. Type of data set: toxicity, cell-based. The settings on record: human, read-out: Selectivity Index. Put shortly: as §1
Data set [13] in a line: Selectivity index, ratio of MCC for HEL cells to EC50 for Human adenovirus 2 infected in HEL cells. Type of data set: toxicity, cell-based. The settings on record: read-out: Selectivity Index. Put shortly: as §1

The EC50 is the concentration that produces a half-maximal response.

As for `COc1ccc(CCn2nnc3c2CCN(c2ccc(C(F)(F)F)cc2)C3)cc1`, the EC50 in [1] is 8.9 µM; in data set [3] it was more than 100 µM; in data set [4] it was more than 100 µM; in data set [5], more than 100 µM; in data set [6], more than 100 µM; in data set [7], more than 100 µM. The MCC at 72 h in [2] was more than 100 µM. Besides, the selectivity ratio in data set [8], in [9], in data set [10], in [11], in data set [12] and in data set [13] was more than 8 throughout.

As for `CCCCCCn1nnc2c1CCN(c1ccc(C(F)(F)F)cc1)C2`, the EC50 in data set [1], in data set [3], in [4], in data set [5], in data set [6] and in data set [7] was more than 100 µM each time. The MCC at 72 h in data set [2] was more than 100 µM. In addition, the selectivity ratio in data set [8], in [9], in data set [10], in [11], in [12] and in data set [13] was more than 8 in each case.

As to `Fc1ccc(N2CCc3c(nnn3CC(c3ccccc3)c3ccccc3)C2)cc1`, the EC50 in data set [1], in [3], in data set [4], in [5], in [6] and in [7] was more than 100 µM throughout. Besides, in [2], the MCC at 72 h is not below 100 µM. Besides, the selectivity ratio in data set [8], in data set [9], in data set [10], in data set [11], in [12] and in [13] was more than 8 in each case.

As to `COc1cccc(CCn2nnc3c2CCN(c2ccc(C(F)(F)F)cc2)C3)c1`, the EC50 in [1] is more than 100 µM; in data set [3], more than 100 µM; in data set [4], more than 100 µM; in [5], more than 100 µM; in data set [6], more than 100 µM; in data set [7] it was 16 µM. For the same compound, the MCC at 72 h in [2] is more than 100 µM. The selectivity ratio in [8], in data set [9], in data set [10], in [11], in data set [12] and in data set [13] was more than 8 throughout.

On to `COc1ccccc1CCn1nnc2c1CCN(c1ccc(C(F)(F)F)cc1)C2`, for which the EC50 in data set [1], in data set [3], in data set [4], in [5], in [6] and in data set [7] was more than 100 µM in each case. For the same compound, the MCC at 72 h in [2] was more than 100 µM. The selectivity ratio in data set [8], in data set [9], in data set [10], in [11], in data set [12] and in data set [13] was more than 8 throughout.

Regarding `Fc1ccc(Cn2nnc3c2CCN(c2ccc(C(F)(F)F)cc2)C3)cc1`, the half-maximal effective concentration (EC50) in data set [1], in data set [3], in data set [4], in data set [5], in [6] and in data set [7] was more than 100 µM in each case. For the same compound, in [2], the MCC at 72 h was determined as 100 µM. In addition, the selectivity ratio in [8], in data set [9], in data set [10], in [11], in data set [12] and in data set [13] was more than 8 in each case.

Regarding `CCCCCCn1nnc2c1CCN(c1ccccc1)C2`, the half-maximal effective concentration (EC50) in data set [1], in data set [3], in data set [4], in data set [5], in [6] and in data set [7] was more than 100 µM each time. Further, the MCC at 72 h in data set [2] is more than 100 µM. Also, the selectivity ratio in data set [8], in [9], in data set [10], in data set [11], in [12] and in data set [13] was more than 8 throughout.

In the case of `Fc1cccc(Cn2nnc3c2CCN(c2ccc(C(F)(F)F)cc2)C3)c1`, the EC50 in data set [1] is 12 µM; in data set [3], more than 100 µM; in [4], more than 100 µM; in [5], more than 100 µM; in [6] it was more than 100 µM; in [7], more than 100 µM. Besides, the MCC at 72 h in data set [2] was determined as 100 µM. In addition, the selectivity ratio in [8], in [9], in [10], in data set [11], in data set [12] and in [13] was more than 8 in each case.
